Compound activity from PubChem.
The list is not random: actives were taken first. Their share in the collection is about 3.9%.
CHOP inh – blocks CHOP induction under ER stress; 220,000 compounds, 3.8% hits; inhibition, % at 10 µM; CHO-K1 CHOP-promoter luciferase, tunicamycin-induced, 15-18 h; AID 2732;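 active = compounds that reduced the stress-induced luciferase reporter signal by more than about 70% of percent inhibition, limit read from the data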;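 note: 0% = tunicamycin plus vehicle and 100% = wells without tunicamycin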
Gli-Sufu block – blocks Gli-Sufu signaling in a luciferase reporter | inhibition, % at 5 µM | Sufu-KO-LIGHT fibroblasts, Gli luciferase reporter luminescence | 340,000 compounds, 0.74% hits;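 active = inhibition above about 55%, limit read from the data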;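 note: 0% = DMSO-treated cells and 100% = wells with medium but no cells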
XBP1 UPR activ – adaptive UPR (XBP1) activation; CHO-XBP1 luciferase reporter, IRE1-XBP1 UPR activation, luminescence; percent of tunicamycin response, DMSO as zero; activation, % at 20 µM; 330,000 compounds, 0.33% hits;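 active = versus positive control, 20 µM dose yields 30% or more activation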;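 note: 100% = tunicamycin at 10 µg/mL and 0% = DMSO only wells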
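Signal: luciferase luminescence; Assay system: CHO-XBP1 luciferase reporter cells; Amount: one thousand reporter cells per well; Dosing: 20 µM single concentration, DMSO 1%; Benchmarks: high control tunicamycin 10 µg/mL final, low control DMSO vehicle only; Schedule: 6 h compound exposure at 37 °C, 5% CO2; Evaluation: percent activation relative to tunicamycin reference.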
UPR CHOP act – apoptotic UPR (CHOP) activation. CHO-CHOP luciferase reporter, luminescence; percent of tunicamycin response over DMSO baseline. activation, % at 10 µM. 330,000 compounds, 0.34% hits. AID 449763;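 active = at 10 µM dose, activation of 40% or more, normalized to positive control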;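 note: 100% = tunicamycin at 10 µg/mL and 0% = DMSO alone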
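Material: CHO-CHOP cells, stable luciferase reporter of PERK-eIF2a-CHOP signalling; quantity: 500 reporter cells seeded per well; buffer or medium: F12 medium containing 10% fetal bovine serum; compound: one dose, 10 µM in 0.5% DMSO; incubation: 6 h compound treatment, 37 °C; measured by: Steady-Glo luciferase luminescence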
Jurkat NFkB inh – lowers PMA/ionomycin-induced NF-kB signal in Jurkat cells | 330,000 compounds, 0.53% hits | PMA/ionomycin-induced NF-kB luciferase reporter, luminescence | AID 435003 | inhibition, % at 4 µM; in the data active = inhibition above about 50%
697 NFkB inh – lowers PMA/ionomycin-induced NF-kB signal in 697 B cells; 697 B-cell NF-kB luciferase reporter, 16 h; inhibition, % at 4 µM; 330,000 compounds, 0.33% hits; AID 435022; in the data active = inhibition above about 35%
Gli-Sufu confirm – confirmation of Gli-SUFU pathway antagonists; shares compounds with Gli-Sufu block; Sufu-KO-LIGHT cells, Gli luciferase reporter, luminescence; inhibition, % at 5 µM; 2,500 compounds, 40% hits; AID 602428;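 active = mean inhibition at 5 µM reaching about 45%, limit read from the data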;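 note: plate controls were DMSO-treated cells for no effect and wells lacking cells for full effect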
Gli cytotox – counter-screen for Gli-SUFU antagonists: cytotoxicity; AID 651994; Sufu-KO-LIGHT cells cytotoxicity, ATP luminescence; shares compounds with Gli-Sufu block; 2,500 compounds, 32% hits; cytotoxicity, % at 5 µM;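 active = mean cytotoxicity at 5 µM above about 25%, limit read from the data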;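 note: cells exposed to compound overnight for roughly 16 to 18 hours; plate controls were DMSO wells with cells for no effect and medium without cells for full effect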
Wnt3a cs – Wnt3a reporter inhibition counter-screen. shares compounds with Gli-Sufu block. Wnt-LIGHT cells, Wnt3a-driven luciferase reporter, luminescence. inhibition, % at 6.25 µM. 2,500 compounds, 20% hits;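 active = mean inhibition above about 25%, limit read from the data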
* hit, by the source's call; . = not tested or not shown.

SMILES	CHOP inh	Gli-Sufu block	XBP1 UPR activ	UPR CHOP act	Jurkat NFkB inh	697 NFkB inh	Gli-Sufu confirm	Gli cytotox	Wnt3a cs
COC(=O)c1ccc(Oc2cc(C)nc(-n3nc(C)cc3C)n2)cc1	.	52	.	.	.	.	64*	60*	18
Cc1ccc(OCC(O)Cn2c(N3CCCCC3)nc3c2c(=O)[nH]c(=O)n3C)cc1C (stereo not drawn)	.	1	-3	-1	-9	-24	.	.	.
CCCCn1c(SCc2c(C)noc2C)nc2cc(S(N)(=O)=O)ccc21	-29	51	-4	-1	-24	27	62*	1	-13
COc1ccccc1-n1c(-c2ccccc2)c[n+]2c1CCc1ccccc1-2	6	81*	-5	-2	33	4	87*	24	32*
COc1ccccc1-c1c(-c2ccc(O)cc2O)n[nH]c1C(F)(F)F	33	50	-1	-2	34	-48	63*	24	31*
CC(Oc1ccccc1)C(=O)Nc1ccc(C(N)=O)cc1 (stereo not drawn)	-1	52	-1	5	-7	-4	19	4	-10
Cc1ccc(C2=NN(C(=O)CCCC(=O)O)C(c3ccc4c(c3)OCO4)C2)cc1 (stereo not drawn)	.	-2	-1	6	-16	1	.	.	.
O=C(CCNC(=O)N1CC(=O)Nc2ccccc21)NCCc1cccc(F)c1	.	50	-2	0	-14	-4	18	2	-6
CC1=Nc2nc(N3CCCCCC3)c(C#N)c3c4c(nc(c23)N1)N(c1ccc2ccccc2c1)C(=O)C4	.	-5	-2	5	0	4	.	.	.
c1ccc(OCCOc2cccc3cccnc23)cc1	7	-43	1	2	-24	-49	.	.	.
COc1ccc(NS(=O)(=O)c2ccc3c(c2)N(C(C)=O)CC(C)S3)c(OC)c1 (stereo not drawn)	.	54	-1	3	15	-26	16	7	9
CC(C)(C)C1CCC(OC(=O)C[N+]2(C)CCCCC2)CC1 (stereo not drawn)	9	53	2	2	0	-17	33	12	1
COc1ccccc1C1c2ccc3ccccc3c2Oc2ncn(CCCO)c(=N)c21 (stereo not drawn)	.	18	1	2	18	-31	.	.	.
CC1(C)CC(=O)C2=C(C1)OC(N)=C(C#N)C21C(=O)N2CCCc3cccc1c32 (stereo not drawn)	41	4	-2	1	2	1	.	.	.
Cc1csc(N2CCCC2c2nc3cc(C(F)(F)F)ccc3n2CCOCCO)n1 (stereo not drawn)	.	85*	1	-3	1	-30	18	-1	-72
Cc1ccc(NC(=S)Nc2ccc(S(=O)(=O)N3CCOCC3)cc2)cc1S(=O)(=O)N1CCOCC1	-8	55	-1	-1	3	1	9	8	-21
CSCCC(NC(=O)c1ccccc1Cl)C(=O)N1CCCCC1 (stereo not drawn)	.	-8	1	1	-12	3	.	.	.
CCC(CO)Oc1cc(NC(=O)c2ccccc2)c2ncn(C(C)C)c2c1 (stereo not drawn)	.	-7	0	-1	0	14	.	.	.
COc1ccc(NS(=O)(=O)c2ccc3c(c2)NC(=O)CO3)c(OC)c1	.	4	-6	-1	-4	-12	.	.	.
Cc1ccc(C2NC(=O)c3ccccc3N2)c(C)c1 (stereo not drawn)	.	-7	.	.	.	.	.	.	.
Cc1cc(-c2ccccc2)cc(-c2ccccc2)[n+]1C	15	65*	-2	0	9	-11	70*	27*	20
O=C(CSCCc1ccccn1)Nc1ccccn1	-8	96*	2	-2	-8	-3	8	25	-6
COc1ccc(NC(=S)Nc2ccc(Oc3ccccc3)cc2)cc1	17	77*	-1	1	8	-2	38	22	0
